# Laboratory results reported in paper PMC7383501 (Diabetes, Obesity & Metabolism, 2020).
# Key:
# [1] = Single-dose study: serum pharmacokinetics of efpeglenatide; assay type: in vivo, human; details: T2D patients, serum ELISA; for tmax: median (min–max)
# Procedure, shortened: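 Single s.c. dose (2–100 μg/kg) in T2D patients. Serum concentration–time data were used to derive tmax, terminal t1/2, observed Cmax, AUC(0–last) and AUC(0–inf). Values are geometric mean (%CV of arithmetic mean); tmax is median (min, max). Dose proportionality was explored on log-transformed Cmax and AUC. The PK set comprised dosed patients with sufficient concentration data.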
# [2] = Repeated-dose study: serum pharmacokinetics of efpeglenatide; assay type: in vivo, human; details: mean (SD); for Accumulation ratio: AUC0–τ last dose / AUC0–τ first dose; for PTR (peak‐to‐trough ratio): Cmax/Cmin
# Procedure, shortened: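 T2D patients on metformin received s.c. doses weekly (168 h interval, eight injections) or monthly (672 h interval, three injections). PK set, grouped by the most recent treatment received. Accumulation ratio was AUC0–τ of the last dose over AUC0–τ of the first dose. Peak-to-trough ratio was Cmax/Cmin. t1/2 was the terminal elimination half-life.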
# patients with T2D [3] = experiment: Single-dose study: pharmacodynamics; assay type: in vivo, human; details: single dose 2–8 μg/kg
# Procedure, shortened: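 Pharmacodynamics were assessed from 24-hour glucose profiles, including fasting and postprandial plasma glucose, reported as absolute change from baseline. The PD set comprised all treated patients.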
# patients with T2D [4] = experiment: Repeated-dose study: pharmacodynamics/efficacy; assay type: in vivo, human
# Procedure, shortened: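 Multiple-ascending-dose trial in adults with T2D on stable metformin: s.c. doses weekly (1, 2, 4 mg; 8 weeks) or monthly (8, 12, 16 mg; 9 weeks), placebo 3:1, no titration. Primary endpoint was HbA1c change from baseline to […]. Full analysis set by randomized treatment. LS means came from ANCOVA with cohort as main effect and baseline as covariate. Each dose was tested against placebo within its regimen, two-sided at 5%, unadjusted.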
# patients with T2D [5] = experiment: Single-dose study: safety and tolerability; assay type: in vivo, human
# Procedure, shortened: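 Single ascending s.c. doses of 2–100 μg/kg or placebo (5:1) were given to T2D patients after a 14-day washout of glucose-lowering drugs. Safety assessments covered AE recording, vital signs, 12-lead ECG, clinical laboratory measures and physical examination. The safety set included all patients receiving any study drug.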
# patients with T2D [6] = experiment: Repeated-dose study: safety and tolerability; assay type: in vivo, human
# Procedure, shortened: (§1)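 Adults aged 18–65 with T2D on stable metformin for ≥3 months, HbA1c 7–10%. Randomized 3:1 to s.c. test compound or placebo with no titration, in six cohorts of 12. Doses were 1, 2 or 4 mg weekly for 8 weeks, or 8, 12 or 16 mg monthly for 9 weeks; follow-up to week 13. Assessments covered AEs, vital signs, 12-lead ECG, clinical laboratory measures, immunogenicity and physical examination. Analysed in the safety set by treatment actually received.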
# [7] = tested on: anti-efpeglenatide antibodies; experiment: Single-dose study: immunogenicity, bridging ELISA; assay type: in vivo, human; details: serum, pre-dose, days 28 and 49, follow-up
# Procedure, shortened: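 First-in-patient dose escalation in eight cohorts of six T2D patients: single s.c. injection of 2–100 μg/kg test compound or placebo (5:1). Patients were 18–75 years, BMI 25–40 kg/m², HbA1c 6–10%, with a 14-day washout of glucose-lowering drugs before dosing. Immunogenicity was a secondary objective.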
# [8] = tested on: anti-efpeglenatide antibodies; experiment: Repeated-dose study: immunogenicity, bridging ELISA; assay type: in vivo, human; details: the four patients with antibodies at baseline
# Procedure, shortened: as §1
# GLP‐1 receptor [9] = details: in vitro; compared with other GLP‐1RAs; cited from earlier work
# GLP‐1 receptor [10] = details: in vitro; compared with other GLP‐1RAs; cited from earlier work; remark: listed apart in the source
# [11] = single s.c. dose 2 μg/kg, geometric mean (%CV)
# [12] = single s.c. dose 4 μg/kg, geometric mean (%CV)
# [13] = single s.c. dose 8 μg/kg, geometric mean (%CV)
# [14] = single s.c. dose 14 μg/kg, geometric mean (%CV)
# [15] = single s.c. dose 20 μg/kg, geometric mean (%CV)
# [16] = single s.c. dose 40 μg/kg, geometric mean (%CV)
# [17] = single s.c. dose 60 μg/kg, geometric mean (%CV)
# [18] = single s.c. dose 100 μg/kg, geometric mean (%CV)
substance,measurement,setting,value
efpeglenatide,AUC(0–last),[1]; [11],2913 (19) ng h/mL
same,Cmax,[1]; [11],10.4 (11) ng/mL
same,tmax,[1]; single s.c. dose 2 μg/kg,144.00 (72.06–216.76) h
same,AUC(0–inf),[1]; [12],9060 (12) ng h/mL
same,AUC(0–last),[1]; [12],7911 (12) ng h/mL
same,Cmax,[1]; [12],25.7 (16) ng/mL
same,t1/2,[1]; [12],144 (10) h
same,tmax,[1]; single s.c. dose 4 μg/kg,72.06 (72.00–216.80) h
same,Cmax,[1]; [13],45.1 (5) ng/mL
same,t1/2,[1]; [13],147 (19) h
same,tmax,[1]; single s.c. dose 8 μg/kg,72.06 (72.00–144.00) h
same,Cmax,[1]; [14],80.3 (28) ng/mL
same,t1/2,[1]; [14],135 (8) h
same,tmax,[1]; single s.c. dose 14 μg/kg,144.00 (72.00–216.76) h
same,Cmax,[1]; [15],102 (6) ng/mL
same,t1/2,[1]; [15],147 (6) h
same,tmax,[1]; single s.c. dose 20 μg/kg,144.00 (72.00–216.78) h
same,Cmax,[1]; [16],202 (14) ng/mL
same,t1/2,[1]; [16],141 (10) h
same,tmax,[1]; single s.c. dose 40 μg/kg,144.00 (72.00–216.78) h
same,Cmax,[1]; [17],349 (13) ng/mL
same,t1/2,[1]; [17],154 (9) h
same,tmax,[1]; single s.c. dose 60 μg/kg,72.00 (72.00–144.00) h
same,Cmax,[1]; [18],643 (12) ng/mL
same,t1/2,[1]; [18],180 (12) h
same,tmax,[1]; single s.c. dose 100 μg/kg,72.00 (72.00–216.90) h
same,Accumulation ratio,"[2]; 1 mg once weekly s.c., τ 168 h",3.49 (2.16)
same,PTR (peak‐to‐trough ratio),[2]; 1 mg once weekly s.c.,1.40 (0.49)
same,Accumulation ratio,"[2]; 2 mg once weekly s.c., τ 168 h",3.51 (0.68)
same,PTR (peak‐to‐trough ratio),[2]; 2 mg once weekly s.c.,1.42 (0.21)
same,Accumulation ratio,"[2]; 4 mg once weekly s.c., τ 168 h",3.71 (1.87)
same,PTR (peak‐to‐trough ratio),[2]; 4 mg once weekly s.c.,1.32 (0.12)
same,Accumulation ratio,"[2]; 8 mg once monthly s.c., τ 672 h",1.07 (0.10)
same,PTR (peak‐to‐trough ratio),[2]; 8 mg once monthly s.c.,10.35 (7.28)
same,PTR (peak‐to‐trough ratio),[2]; 12 mg once monthly s.c.,5.86 (1.10)
same,PTR (peak‐to‐trough ratio),[2]; 16 mg once monthly s.c.,12.94 (7.55)
same,changes in PPG,patients with T2D [3],No notable changes
same,reductions in FPG from baseline over 2 weeks,"patients with T2D [3]; compared with the higher doses, data not shown",smaller than those observed for the higher doses
same,LS mean change in HbA1c compared with placebo,"patients with T2D [4]; 8 mg once monthly, day 57, P = 0.006",statistically significant LS mean decreases
same,LS mean change in HbA1c compared with placebo,"patients with T2D [4]; 12 mg once monthly, day 57, P = 0.015",statistically significant LS mean decreases
same,LS mean change in HbA1c compared with placebo,"patients with T2D [4]; 16 mg once monthly, day 57",not statistically significant
same,LS mean change in HbA1c compared with placebo,"patients with T2D [4]; all once‐monthly dose groups (8, 12, 16 mg), day 29, P ≤0.047 for all, ANCOVA",significant decreases
same,LS mean change in HbA1c compared with placebo,"patients with T2D [4]; each once‐weekly dose group (1, 2, 4 mg), day 29, P ≤0.003 for all, ANCOVA",Significant decreases
same,LS mean change in HbA1c compared with placebo,"patients with T2D [4]; each once‐weekly dose group (1, 2, 4 mg), day 57, P ≤0.021 for all, ANCOVA",Significant decreases
same,deaths or serious AEs,patients with T2D [5],no deaths or serious AEs
same,arrhythmia or ECG changes due to QTc prolongation or conduction disorders,patients with T2D [5]; 12‐lead ECG,no signs of arrhythmia or ECG changes
same,hypoglycaemia or pancreatitis reported as AEs,patients with T2D [5]; any treatment group,No incidences
same,dose-escalation stopping criteria,"patients with T2D [6]; 16 mg once monthly cohort, more than three patients with moderate vomiting",reached the predefined stopping criteria for dose escalation
same,pancreatic injury,"patients with T2D [6]; any patient receiving efpeglenatide, repeated-dose study",no cases of pancreatic injury
same,"haematological, serum chemistry or urine analysis variables","patients with T2D [6]; any treatment group, repeated-dose study",no significant change from baseline
same,development of anti‐efpeglenatide antibodies,[7],No patient
same,treatment‐emergent or treatment‐induced antibodies,[8],none
same,dissociation from the GLP‐1 receptor,GLP‐1 receptor [9],faster dissociation
same,receptor internalization,GLP‐1 receptor [10],reduced receptor internalization
